The values below come from PMC7993319 (Clinical and Translational Science, 2020).

Like-named read-outs stand apart in the source and are kept apart here.

The test system of one series is ALK. As to conditions: lactam metabolite, two diastereoisomers; cited from earlier work.
For series [1] the following is noted: cited from earlier work.
A short description of series [2]: Safety monitoring in the trial. In kind it is in vivo, human (patient with ALK‐positive NSCLC). The gist of the method: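 Safety was monitored by physical examination and laboratory tests on days 1 and 15, with safety visits on days 8 and 29. Triplicate 12-lead recordings were taken predose on day 1 (before the oral CYP3A inhibitor, 150 mg q.d. from day 2) and on days 8 and 15 of co-treatment with the ALK inhibitor. QT was corrected by Fridericia.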

For series [3] the following is noted: co‐administration of CYP3A‐inducing rifampin; cited from earlier work.
Series [4] is classed as in vivo, human (patients with ALK‐positive NSCLC). As to conditions: for Crizotinib Cmin,ss: enrolled patient; for AUC(0-t): human, oral, Crizotinib AUC0–12, enrolled patient. The gist of the method: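 Patients on standard oral ALK inhibitor (250 mg b.i.d., ≥14 days) with trough <310 ng/mL got oral CYP3A inhibitor 150 mg q.d. from day 2 for 14 days. Plasma sampled predose and 0.5–12 h (11 points) on days 1 and 15, plus trough on day 8. LC-MS/MS with ether extraction, isotope-labelled internal standard, 1–5,000 ng/mL. AUC0–12 by noncompartmental analysis.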

Another series deals with NSCLC. The note with it: cited from earlier work.

As to `C[C@@H](Oc1cc(-c2cnn(C3CCNC(=O)C3)c2)cnc1N)c1c(Cl)ccc(F)c1Cl` (some centres unmarked) [PF‐06260182], the “ALK‐inhibiting activity” value with ALK is 4–8%.
On to `CCc1cc2c(cc1N1CCC(NCCO)CC1)C(C)(C)c1[nH]c3cc(C#N)ccc3c1C2=O` [M4], for which the “Activity of metabolite relative to alectinib” value in series [1] is given as “equipotently active”.
On to `CC(C)c1nc(CN(C)C(=O)N[C@@H](CCN2CCOCC2)C(=O)N[C@H](CC[C@H](Cc2ccccc2)NC(=O)OCc2cncs2)Cc2ccccc2)cs1` [cobicistat], for which the QTcF in series [2] (day 8 of cobicistat treatment, with crizotinib) amounted to 410 ms; in series [2] (day 15 of cobicistat treatment, with crizotinib) it was 413 ms. Moreover, the Heart rate in series [2] (day 15, crizotinib plus cobicistat) stood at 54 bpm. Besides, the “Safety signals / adverse events” value in series [2] (single patient, crizotinib 250 mg b.i.d. plus cobicistat 150 mg q.d. for 14 days) is on record as “No safety signals occurred”. In addition, the Laboratory changes entry in series [2] (single patient, crizotinib plus cobicistat) is “no significant laboratory changes except a grade I increase in transaminases”.
`CCc1cc2c(cc1N1CCC(N3CCOCC3)CC1)C(C)(C)c1[nH]c3cc(C#N)ccc3c1C2=O` [alectinib]: in series [1] (administration of the CYP3A inhibitor posaconazole), the “Increase of combined AUC of alectinib and the M4 metabolite” value is reported as 36%. Also, the “CYP3A contribution to clearance” value in series [1] (alectinib) is listed as 40–50%.
For `C[C@@H](Oc1cc(-c2cnn(C3CCNCC3)c2)cnc1N)c1c(Cl)ccc(F)c1Cl` [crizotinib], the “Decrease of crizotinib AUC” value in series [3] is reported as 72%. Besides, the QTcF in series [2] (before cobicistat treatment, on crizotinib, triplicate ECG) is listed as 394 ms. This compound returned a Heart rate in series [2] (day 1, before cobicistat, on crizotinib) of 56 bpm. The “Mean crizotinib Cmin,ss at screening” value in series [4] (7 screened patients, oral crizotinib 250 mg b.i.d., steady state, plasma) turned out to be 279 ± 77 ng/mL. For the same compound, the “AUC0–12 ratio” value in series [4] (crizotinib with cobicistat (14 days) vs baseline) amounted to 1.78. In addition, the “Crizotinib Cmin,ss” value worked out at 158 ng/mL in series [4] (day 1, before cobicistat, crizotinib 250 mg b.i.d.) and 308 ng/mL in series [4] (day 8, with oral cobicistat 150 mg q.d.). The AUC(0-t) is 3920 ng·h/mL in series [4] (plasma, after 14 days of cobicistat treatment) and 2210 ng·h/mL in series [4] (plasma, baseline (before cobicistat), steady state). Moreover, the “Underexposed patients (Cmin,ss < 310 ng/mL)” value in series [4] (unselected NSCLC population screened (5 of 7 patients)) was 71%. The “Increase of crizotinib AUC0–12” value in series [4] (with cobicistat for 14 days vs before cobicistat) was determined as 78%. Further, the “Hazard ratio (progression-free survival model)” value with NSCLC (lowest quartile vs. the combined upper three quartiles, 90% confidence interval: 1.62–6.36) is listed as 3.2. Also, the ORR is recorded as 60–75% with NSCLC (quartile with the highest Cmin,ss) and 24–47% in the series on NSCLC (quartile with the lowest Cmin,ss (< 310 ng/mL)).
